Data as given in article PMC5414581 (Neuropharmacology, 2017).
Entries after “also recorded” stand apart in the source; their conditions may differ. Where a SMILES comes first, the peptide text is derived from it. Where no end group is shown, it is not given here.

Legend:
hNPSR-107N [1] = biological target: T1, hNPSR-107N (Homo sapiens, UniProt Q6W5P4); test: cAMP accumulation assay; format: cell-based
T1 sequence (Q6W5P4 1-371): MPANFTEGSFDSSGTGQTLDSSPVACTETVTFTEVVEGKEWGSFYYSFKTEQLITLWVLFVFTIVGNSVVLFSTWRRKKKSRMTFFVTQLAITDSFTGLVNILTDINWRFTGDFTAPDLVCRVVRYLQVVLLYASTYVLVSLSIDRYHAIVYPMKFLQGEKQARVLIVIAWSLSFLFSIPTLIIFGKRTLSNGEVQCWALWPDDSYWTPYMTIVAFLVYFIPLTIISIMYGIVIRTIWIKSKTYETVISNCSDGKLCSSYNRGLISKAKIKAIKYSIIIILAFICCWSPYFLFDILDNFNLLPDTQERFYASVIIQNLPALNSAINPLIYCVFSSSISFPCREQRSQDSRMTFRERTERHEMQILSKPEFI
How it was run: (§1)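 Cells were harvested with versene and suspended in HBSS, 5 mM HEPES, 0.5 mM IBMX, 0.1% BSA, pH 7.4: hNPSR-107N at 8,000/well, hNPSR-107I at 4,000/well, mNPSR at 20,000/well. Agonist was incubated at room temperature for 30 min (human lines) or 1 h (mNPSR). LANCE Ultra TR-FRET detection ran 1 h in the dark. RFU was interpolated to fmol cAMP from a standard curve, and a three-parameter fit gave EC50.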

mNPSR [2] = biological target: T2, mNPSR (Mus musculus, UniProt Q8BZP8); test: Ca+2 mobilization assay, HEK 293T mNPSR cells; format: cell-based
T2 sequence (Q8BZP8 1-371): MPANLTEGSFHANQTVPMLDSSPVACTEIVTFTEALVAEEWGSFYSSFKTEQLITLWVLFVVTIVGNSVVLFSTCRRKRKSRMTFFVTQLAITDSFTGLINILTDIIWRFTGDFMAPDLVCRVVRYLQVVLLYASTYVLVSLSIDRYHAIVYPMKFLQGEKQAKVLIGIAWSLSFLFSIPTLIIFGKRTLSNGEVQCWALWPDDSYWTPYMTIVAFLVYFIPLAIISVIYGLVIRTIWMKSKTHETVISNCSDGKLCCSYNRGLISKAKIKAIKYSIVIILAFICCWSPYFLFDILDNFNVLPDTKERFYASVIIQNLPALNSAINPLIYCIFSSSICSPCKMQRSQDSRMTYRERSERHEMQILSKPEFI
How it was run: (§2)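 FLIPR Calcium 5 dye diluted 1:40 in HBSS, 20 mM HEPES, 2.5 mM probenecid, pH 7.4, loaded 45 min at 37 °C. Cells were plated overnight without selection antibiotics: CHO-Gα16 hNPSR-107I/N at 25,000/well and HEK 293T mNPSR at 35,000/well. Cells were pretreated 15 min at 1% DMSO. Test compound or NPS was added during a 60 s read (ex 485/em 525). Peak RFU was fit to a three-parameter logistic curve to give EC50. Bias was taken as Log(max/EC50), calcium versus cAMP, relative to NPS.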

hNPSR-107I [3] = biological target: T3, hNPSR-107I (Homo sapiens, UniProt Q6W5P4, N107I); test: Ca+2 mobilization assay, CHO-Gα16 hNPSR-107I cells; format: cell-based
T3 sequence (Q6W5P4 1-371 N107I): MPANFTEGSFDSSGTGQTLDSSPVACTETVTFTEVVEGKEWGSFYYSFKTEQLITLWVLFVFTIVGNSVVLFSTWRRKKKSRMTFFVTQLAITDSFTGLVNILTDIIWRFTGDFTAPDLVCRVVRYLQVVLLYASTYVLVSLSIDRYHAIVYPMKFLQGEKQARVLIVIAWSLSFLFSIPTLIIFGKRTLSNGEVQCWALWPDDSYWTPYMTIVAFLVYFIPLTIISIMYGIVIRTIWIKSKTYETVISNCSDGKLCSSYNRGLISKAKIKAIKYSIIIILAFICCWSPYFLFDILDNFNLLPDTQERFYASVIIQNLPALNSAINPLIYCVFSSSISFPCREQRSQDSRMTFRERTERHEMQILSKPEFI
How it was run: as §2

mNPSR [4] = biological target: T2, mNPSR; test: cAMP accumulation assay; format: cell-based
How it was run: as §1

mice [5] = test: Light-Dark Box; format: in vivo, mouse; conditions: 1 nmole ICV, 5–10 minutes before test
hNPSR-107N [6] = biological target: T1, hNPSR-107N; test: Ca+2 mobilization assay, CHO-Gα16 hNPSR-107N cells; format: cell-based; conditions: hNPSR 107N cell line
How it was run: as §2

hNPSR-107I [7] = biological target: T3, hNPSR-107I; test: cAMP accumulation assay; format: cell-based
How it was run: as §1

hNPSR-107I [8] = biological target: T3, hNPSR-107I; conditions: ref Bernier et al., 2006; cited from earlier work
mice [9] = test: Passive Avoidance; format: in vivo, mouse; conditions: ICV 20 minutes after training, tested 48 hours after training; compound 4 0.01-10 nmole, NPS 1 nmole; vs aCSF
mice [10] = test: Marble Burying; format: in vivo, mouse
mice [11] = test: Locomotor stimulation; format: in vivo, mouse; conditions: RTI-118 50 mg/kg i.p.; compound 4 10 nmole ICV
How it was run: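 Mice were habituated 1 h in a 40 × 40 cm infrared-beam open field in a novel room, during the light phase. Test compound in aCSF/0.1% BSA was given ICV into the lateral ventricle under brief isoflurane. Recording began after ≥5 min recovery. The antagonist was given 50 mg/kg i.p. in saline as pretreatment. Misplaced injections were excluded post-mortem. n = 7–11 per group; one-way ANOVA with Dunnett's test.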

[12] = biological target: T4, human NPS receptor, 107I variant (human) (UniProt Q6W5P4)
T4 sequence: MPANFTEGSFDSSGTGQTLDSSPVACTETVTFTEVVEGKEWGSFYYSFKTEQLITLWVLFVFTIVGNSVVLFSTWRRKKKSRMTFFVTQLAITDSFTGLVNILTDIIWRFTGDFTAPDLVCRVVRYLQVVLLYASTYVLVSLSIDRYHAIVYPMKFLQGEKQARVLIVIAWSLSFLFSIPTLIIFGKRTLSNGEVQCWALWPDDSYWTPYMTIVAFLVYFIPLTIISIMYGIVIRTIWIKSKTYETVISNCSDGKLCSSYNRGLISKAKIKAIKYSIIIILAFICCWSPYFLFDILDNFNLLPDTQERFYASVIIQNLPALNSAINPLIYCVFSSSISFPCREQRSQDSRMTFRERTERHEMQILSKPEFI

[13] = biological target: T5, mouse NPS receptor (mouse) (UniProt Q8BZP8)
T5 sequence: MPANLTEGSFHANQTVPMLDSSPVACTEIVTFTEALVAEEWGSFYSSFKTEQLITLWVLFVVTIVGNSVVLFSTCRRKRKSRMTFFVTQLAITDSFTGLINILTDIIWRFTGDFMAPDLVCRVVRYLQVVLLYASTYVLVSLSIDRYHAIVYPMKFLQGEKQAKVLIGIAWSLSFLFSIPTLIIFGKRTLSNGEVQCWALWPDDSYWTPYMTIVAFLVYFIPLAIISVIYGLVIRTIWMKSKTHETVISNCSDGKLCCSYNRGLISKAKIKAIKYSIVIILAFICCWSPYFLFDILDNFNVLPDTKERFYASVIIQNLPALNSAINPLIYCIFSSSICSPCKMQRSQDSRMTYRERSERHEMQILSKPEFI

[14] = biological target: T6, human NPS receptor, 107N variant (human) (UniProt Q6W5P4)
T6 sequence: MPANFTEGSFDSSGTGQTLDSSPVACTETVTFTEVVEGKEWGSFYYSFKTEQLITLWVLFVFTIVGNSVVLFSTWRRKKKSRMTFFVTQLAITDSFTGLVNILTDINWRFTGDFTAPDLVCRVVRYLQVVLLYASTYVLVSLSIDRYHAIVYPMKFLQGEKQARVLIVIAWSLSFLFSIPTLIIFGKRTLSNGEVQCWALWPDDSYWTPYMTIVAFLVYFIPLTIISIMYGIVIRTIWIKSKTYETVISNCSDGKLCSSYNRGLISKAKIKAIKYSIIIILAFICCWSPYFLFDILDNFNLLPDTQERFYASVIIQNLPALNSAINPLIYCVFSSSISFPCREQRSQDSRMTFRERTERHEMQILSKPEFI

[15] = mNPSR cell line, fraction of maximal window for response
[16] = hNPSR 107I cell line, fraction of maximal window for response

Molecule: SFRNGVGTGMKKTSFQRAKS [NPS, Neuropeptide S]
- cAMP Accumulation Max (hNPSR-107N [1]; hNPSR 107N cell line, fraction of maximal window for response): 0.97
- BIAS (Bias Toward Calcium) (mNPSR [2]; mNPSR cell line, calcium versus cAMP pathway): 1.00
- Calcium Mobilization Max (mNPSR [2]; [15]): 1
- BIAS (Bias Toward Calcium) (hNPSR-107I [3]; hNPSR 107I cell line, calcium versus cAMP pathway): 1.00
- Calcium Mobilization Max (hNPSR-107I [3]; [16]): 0.96
- cAMP Accumulation Max (mNPSR [4]; [15]): 0.82
- number of entries into the light-side (mice [5]): Neither NPS nor 4 significantly increased the number of entries into the light-side; also recorded: significantly more entries than compound 4 treated animals
- time spent on the light side (mice [5]; vs aCSF): significantly increased the time spent on the light-side; also recorded: spent significantly more time on the light-side than the compound 4 treated animals
- BIAS (Bias Toward Calcium) (hNPSR-107N [6]; calcium versus cAMP pathway): 1.00
- Calcium Mobilization Max (hNPSR-107N [6]; fraction of maximal window for response): 0.97
- cAMP Accumulation Max (hNPSR-107I [7]; [16]): 1
- selectivity for the hNPSR-107I over the hNPSR-107N (calcium mobilization EC50) (hNPSR-107I [8]): 5 fold
- latency to enter the dark compartment (mice [9]): appear to have the same maximal effects; also recorded: significantly increased the latency time
- number of marbles buried (mice [10]; 1 nmole ICV, twenty minutes before test, vs aCSF (Figure 5A)): NPS and 4 produce similar effects; also recorded: significantly decreased the number of marbles buried

Molecule: NCCCC[C@H](NC(=O)[C@H](Cc1ccccc1)NC(=O)[C@@H](N)CO)C(=O)N[C@@H](CC(N)=O)C(N)=O [compound 4, SerPheLysAsn-NH2] (H-SFKN-NH2)
- EC50 (mNPSR [2]): 100 ± 5.3 nM
- EC50 (hNPSR-107I [3]): 3.02 ± 0.74 nM
- EC50 (mNPSR [4]): 911 ± 86 nM
- EC50 (hNPSR-107I [7]): 117 ± 22 nM

Molecule: O=C(NCCN1CCCCC1)N1CCN2C(=O)OC(c3ccccc3)(c3ccccc3)C2C1 (centres unmarked) [RTI-118]
- block of compound 4 induced locomotor effects by pretreatment (mice [11]): induced locomotor effects can be blocked; also recorded: this effect is blocked by pretreatment
- block of compound 4 effect on marble burying by pretreatment (mice [10]; RTI-118 20 mg/kg fifteen minutes before compound 4 0.5 nmole): effects of 4 can be blocked; also recorded: blocked by the pretreatment with RTI-118

Molecule: 7. SerPheAOCAsn-NH2 (peptide)
- EC50 of calcium mobilization, CHO-Gα16 hNPSR-107I cells [12]: 436 nM

Molecule: SFRNGV-NH2 [compound 1, SerPheArgAsnGlyVal-NH2]
- EC50 (hNPSR-107N [1]): 427 nM
- EC50 (mNPSR [2]): 2.03 ± 0.3 nM
- EC50 (mNPSR [4]): 13.4 ± 4.8 nM
- EC50 (hNPSR-107I [7]): 1.95 ± 0.28 nM
- cAMP Accumulation EC50 (hNPSR-107I [7]; hNPSR 107I cell line): comparable potency to NPS

Molecule: SFRN-NH2 [3. SerPheArgAsn-NH2]
- EC50 of cAMP accumulation, HEK 293T mNPSR cells [13]: 800 nM
- EC50 of calcium mobilization, HEK 293T mNPSR cells [13]: 66.6 nM
- EC50 of cAMP accumulation, HEK 293T hNPSR-107N cells [14]: > 10000 nM
- EC50 of calcium mobilization, CHO-Gα16 hNPSR-107N cells [14]: 998 nM
- EC50 of cAMP accumulation, HEK 293T hNPSR-107I cells [12]: 129 nM
- EC50 of calcium mobilization, CHO-Gα16 hNPSR-107I cells [12]: 2.43 nM
